{
  "source": "ChEMBL document CHEMBL5653622",
  "about": "(Oncotarget, 2016)",
  "key": {"Mus musculus [1]": {"system": "Mus musculus", "assay": "Effect on CHK1 in CRTac:Ncr-Fox1 athymic mouse xenografted with human Calu-6 cells assessed as phosphorylation of CHK1 at S345 at 100 mg/kg, iv in presence of carboplatin by Western blotting analysis", "format": "functional, organism-based", "procedure,_shortened": "(§1)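 Female CRTac:Ncr-Fox1(nu) athymic mice carried s.c. Calu6 xenografts. Tumors were taken 6h after the last inhibitor dose, lysed in CHAPS buffer, and immunoblotted with GAPDH as loading control.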"}, "HT-29 [2]": {"system": "HT-29", "assay": "Cytotoxicity against human HT-29 cells assessed as phosphorylation of CHK1 on S317 at 200 nM by Western blotting analysis", "format": "functional, cell-based", "procedure,_shortened": "(§2)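 HT29 colon cells treated with gemcitabine with or without inhibitor. Protein expression was read by western blotting with 50μg protein per lane.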"}, "HT-29 [3]": {"system": "HT-29", "assay": "Antitumor activity against human HT-29 cells xenografted in CRTac:Ncr-Fox1 mouse assessed as tumor growth delay at 100 mg/kg, iv (reference value: 7.2 +/- 1.8 days)", "format": "functional"}, "Calu-6": {"system": "Calu-6", "assay": "Antitumor activity against human Calu-6 cells xenografted in CRTac:Ncr-Fox1 mouse assessed as tumor growth delay time at 100 mg/kg, iv in presence of carboplatin (reference value: 6.4 +/- 2.5 days)", "format": "functional"}, "HT-29 [4]": {"system": "HT-29", "assay": "Antitumor activity against human HT-29 cells xenografted in CRTac:Ncr-Fox1 mouse assessed as tumor growth delay at 100 mg/kg, iv (reference value: 8.4 +/- 1.6 days)", "format": "functional"}, "[5]": {"assay": "Toxicity in CRTac:Ncr-Fox1 mouse xenografted with human HT-29 cells assessed as body weight at 200 mg/kg, iv administered for 16 days relative to control", "format": "organism-based", "details": "in vivo, 384 h, time 16 day"}, "Mus musculus [6]": {"system": "Mus musculus", "assay": "Effect on CHK1 in CRTac:Ncr-Fox1 athymic mouse xenografted with human Calu-6 cells assessed as phosphorylation of CHK1 at S296 at 100 mg/kg, iv in presence of carboplatin by Western blotting analysis", "format": "functional, organism-based", "procedure,_shortened": "as §1"}, "[7]": {"assay": "Toxicity in CRTac:Ncr-Fox1 mouse xenografted with human SW620 cells assessed as body weight at 100 mg/kg, iv administered for 9 days relative to control", "format": "organism-based, SW-620", "details": "in vivo, 216 h, time 9 day"}, "HT-29 [8]": {"system": "HT-29", "assay": "Cytotoxicity against human HT-29 cells assessed as phosphorylation of CHK1 on S280 at 200 nM by Western blotting analysis", "format": "functional, cell-based", "procedure,_shortened": "as §2"}, "HT-29 [9]": {"system": "HT-29", "assay": "Antitumor activity against human HT-29 cells xenografted in CRTac:Ncr-Fox1 mouse assessed as tumor growth delay at 100 mg/kg, iv (reference value: […] +/- 5.2 days)", "format": "functional"}, "HT-29 [10]": {"system": "HT-29", "assay": "Cytotoxicity against human HT-29 cells assessed as phosphorylation of CHK1 on S296 at 200 nM by Western blotting analysis", "format": "functional, cell-based", "procedure,_shortened": "as §2"}, "HT-29 [11]": {"system": "HT-29", "assay": "Cytotoxicity against human HT-29 cells assessed as phosphorylation of CHK1 on S345 at 200 nM by Western blotting analysis", "format": "functional, cell-based", "procedure,_shortened": "as §2"}, "HT-29 [12]": {"system": "HT-29", "assay": "Induction of cell cycle arrest in human HT-29 cells assessed as phosphorylation of CDK1 on pY15 at 200 nM by Western blotting analysis", "format": "functional, cell-based", "procedure,_shortened": "as §2"}, "Mus musculus [13]": {"system": "Mus musculus", "assay": "In vivo inhibition of CHK1 in CRTac:Ncr-Fox1 mouse xenografted with human HT-29 cells assessed as increased phosphorylation of CDK1 on Y15 at 100 mg/kg, iv administered for 24 hrs by Western blotting analysis", "format": "functional, organism-based", "procedure,_shortened": "(§3)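 HT29 s.c. xenografts in female athymic nude mice. Single gemcitabine dose 100mg/kg i.v. on day 0, then one inhibitor dose 50 or 100mg/kg p.o. (DPTW vehicle) 24h later. Tumors taken 24h after the last dose, western blotted, and signals quantified by normalizing to GAPDH.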"}, "Mus musculus [14]": {"system": "Mus musculus", "assay": "In vivo inhibition of CHK1 in CRTac:Ncr-Fox1 mouse xenografted with human HT-29 cells assessed as increased phosphorylation of CHK1 on S296 at 100 mg/kg, iv administered for 24 hrs by Western blotting analysis", "format": "functional, organism-based", "procedure,_shortened": "as §3"}, "Mus musculus [15]": {"system": "Mus musculus", "assay": "Effect on CHK1 in CRTac:Ncr-Fox1 athymic mouse xenografted with human Calu-6 cells assessed as phosphorylation of CHK1 at S317 at 100 mg/kg, iv in presence of carboplatin by Western blotting analysis", "format": "functional, organism-based", "procedure,_shortened": "as §1"}, "Mus musculus [16]": {"system": "Mus musculus", "assay": "In vivo inhibition of CHK1 in CRTac:Ncr-Fox1 mouse xenografted with human HT-29 cells assessed as increased phosphorylation of CHK1 on S317 at 100 mg/kg, iv administered for 24 hrs by Western blotting analysis", "format": "functional, organism-based", "procedure,_shortened": "as §3"}},
  "note": "Calls of active or inactive are those of the source. No cut-off for these calls is given here.",
  "data": [
    {"compound": "Nc1ccn([C@@H]2O[C@H](CO)[C@@H](O)C2(F)F)c(=O)n1", "note": "[GEMCITABINE]", "values": [
      {"measurement": "Activity", "setting": "Mus musculus [1]", "result": "Active"},
      {"measurement": "Activity", "setting": "HT-29 [2]", "result": "Active"},
      {"measurement": "Time", "setting": "HT-29 [3]", "result": 2.9, "unit": "days"},
      {"measurement": "Time", "setting": "Calu-6", "result": 0.7, "unit": "days"},
      {"measurement": "Time", "setting": "HT-29 [4]", "result": 2.6, "unit": "days"},
      {"measurement": "residual activity", "setting": "[5]", "result": 94.2, "unit": "%"},
      {"measurement": "Activity", "setting": "Mus musculus [6]", "result": "Active"},
      {"measurement": "residual activity", "setting": "[7]", "result": 95.7, "unit": "%"},
      {"measurement": "Activity", "setting": "HT-29 [8]", "result": "Active"},
      {"measurement": "Time", "setting": "HT-29 [9]", "result": 0.3, "unit": "days"},
      {"measurement": "Activity", "setting": "HT-29 [10]", "result": "Active"},
      {"measurement": "Activity", "setting": "HT-29 [11]", "result": "Active"},
      {"measurement": "Activity", "setting": "HT-29 [12]", "result": "Active"},
      {"measurement": "Activity", "setting": "Mus musculus [13]", "result": "Active"},
      {"measurement": "Activity", "setting": "Mus musculus [14]", "result": "Active"},
      {"measurement": "Activity", "setting": "Mus musculus [15]", "result": "Active"},
      {"measurement": "Activity", "setting": "Mus musculus [16]", "result": "Active"}
    ]}
  ]
}
